Measured values: ChEMBL document CHEMBL4145697, “Replacement of a Naphthalene Scaffold in Kelch-like ECH-Associated Protein 1 (KEAP1)/Nuclear Factor (Erythroid-derived 2)-like 2 (NRF2) Inhibitors” (J Med Chem, 2018)
Converted amounts (≈) assume the structure as drawn. The source made the active and inactive calls. The rule behind the calls is not given here.

Columns and labels:
[1] = system: Salmonella typhimurium; assay: Cytotoxicity in Salmonella typhimurium TA98 at 1.5 to 1000 ug/well; type: organism-based; conditions: salmonella enterica subsp. enterica serovar typhimurium
Procedure, shortened: (§1)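 Mini-Ames plate incorporation; compounds dissolved in DMSO, tested at 1.5–1000 µg/well with and without Aroclor 1254-induced rat liver S9, alongside solvent and positive controls. Cells in top agar over minimal glucose agar; triplicate wells (vehicle sextuplicate), 37 ± 2 °C for 48–72 h. Cytotoxicity scored as fewer revertants per well and/or thinning or loss of background lawn relative to negative control.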

[2] = system: HaCaT; assay: Effect on SOD2 gene expression in human HaCaT cells at 10 uM incubated for 6 hrs by qPCR method; type: ADME, cell-based
[3] = system: HaCaT; assay: Effect on SOD2 gene expression in human HaCaT cells at 10 uM incubated for 24 hrs by qPCR method; type: ADME, cell-based
[4] = system: Salmonella typhimurium; assay: Cytotoxicity in Salmonella typhimurium TA100 at 1.5 to 1000 ug/well; type: organism-based; conditions: salmonella enterica subsp. enterica serovar typhimurium; procedure, shortened: as §1
[5] = system: Salmonella typhimurium; assay: Cytotoxicity in Salmonella typhimurium TA1535 at 1.5 to 1000 ug/well; type: organism-based; conditions: salmonella enterica subsp. enterica serovar typhimurium; procedure, shortened: as §1
[6] = system: Salmonella typhimurium; assay: Cytotoxicity in Salmonella typhimurium TA1537 at 1.5 to 1000 ug/well; type: organism-based; conditions: salmonella enterica subsp. enterica serovar typhimurium; procedure, shortened: as §1
[7] = system: Escherichia coli; assay: Cytotoxicity in Escherichia coli WP2 uvrA (pKM101) at 1.5 to 1000 ug/well; type: organism-based; conditions: in vivo; procedure, shortened: as §1
[8] = Lipophilicity, log D of the compound; type: physicochemical; conditions: octanol/water
[9] = target: Keap1/Nrf2 (Homo sapiens, UniProt Q14145); assay: Inhibition of Keap1 Kelch domain (unknown origin) /Nrf2 (unknown origin) interaction using fluorescein-labeled 9-mer peptide containing NRF2 Neh2 domain ETGE motif by fluorescence anisotropy assay; type: protein assay
[10] = target: Kelch-like ECH-associated protein 1 (Homo sapiens, UniProt Q14145); assay: Binding affinity to Keap1 Kelch domain (unknown origin) by surface plasmon resonance assay
[11] = target: T1, Keap1/Nrf2 (Homo sapiens) (UniProt Q16236+Q14145); assay: Inhibition of Keap1/Nrf2 interaction in human HaCaT cells assessed as increase in NRF2 nuclear accumulation at 10 uM incubated for 6 hrs by immunoblot assay; type: cell-based
[12] = target: T1, Keap1/Nrf2 (Homo sapiens); assay: Inhibition of Keap1/Nrf2 interaction in human HaCaT cells assessed as increase in NRF2 nuclear accumulation at 10 uM incubated for 24 hrs by immunoblot assay; type: cell-based
[13] = target: T1, Keap1/Nrf2 (Homo sapiens); assay: Inhibition of Keap1/Nrf2 interaction in human HaCaT cells assessed as increase in HMOX1 gene expression at 10 uM incubated for 6 hrs by qPCR method; type: cell-based
[14] = target: T1, Keap1/Nrf2 (Homo sapiens); assay: Inhibition of Keap1/Nrf2 interaction in human HaCaT cells assessed as increase in GCLM gene expression at 10 uM incubated for 6 hrs by qPCR method; type: cell-based
[15] = target: T1, Keap1/Nrf2 (Homo sapiens); assay: Inhibition of Keap1/Nrf2 interaction in human HaCaT cells assessed as increase in GCLC gene expression at 10 uM incubated for 6 hrs by qPCR method; type: cell-based
[16] = target: T1, Keap1/Nrf2 (Homo sapiens); assay: Inhibition of Keap1/Nrf2 interaction in human HaCaT cells assessed as increase in NQO1 gene expression at 10 uM incubated for 24 hrs by qPCR method; type: cell-based
[17] = target: T1, Keap1/Nrf2 (Homo sapiens); assay: Inhibition of Keap1/Nrf2 interaction in human HaCaT cells assessed as increase in HMOX1 gene expression at 10 uM incubated for 24 hrs by qPCR method; type: cell-based
[18] = target: T1, Keap1/Nrf2 (Homo sapiens); assay: Inhibition of Keap1/Nrf2 interaction in human HaCaT cells assessed as increase in GCLM gene expression at 10 uM incubated for 24 hrs by qPCR method; type: cell-based
[19] = target: T1, Keap1/Nrf2 (Homo sapiens); assay: Inhibition of Keap1/Nrf2 interaction in human HaCaT cells assessed as increase in GCLC gene expression at 10 uM incubated for 24 hrs by qPCR method; type: cell-based
[20] = target: T1, Keap1/Nrf2 (Homo sapiens); assay: Inhibition of Keap1/Nrf2 interaction in human HaCaT cells assessed as increase in NQO1 gene expression at 10 uM incubated for 6 hrs by qPCR method; type: cell-based
[21] = target: T1, Keap1/Nrf2 (Homo sapiens); assay: Inhibition of Keap1/Nrf2 interaction in human HaCaT cells assessed as increase in NQO1 protein expression at 10 uM incubated for 6 hrs by Western blot method; type: cell-based
Procedure, shortened: (§2)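 HaCaT cells in DMEM, 10% FBS, 1% antibiotics, treated at 70–80% confluence with 10 μM compound or DMSO for 6 or 24 h in complete medium. Lysates (~40 μg protein) resolved by 10% SDS-PAGE, immunoblotted for NQO1; bands quantified against GAPDH, vehicle set to one arbitrary unit.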

[22] = target: T1, Keap1/Nrf2 (Homo sapiens); assay: Inhibition of Keap1/Nrf2 interaction in human HaCaT cells assessed as increase in NQO1 protein expression at 10 uM incubated for 24 hrs by Western blot method; type: cell-based; procedure, shortened: as §2
[23] = Kinetic solubility in pH 7.4 incubated for 1 hr by HPLC method; type: physicochemical; conditions: buffer, read-out: Kinetic_solubility
[24] = Stability in mouse liver microsomes assessed as compound remaining level at 200 uM incubated for 20 mins by LC-MS method; type: ADME, microsome; conditions: read-out: Stability
[25] = system: Salmonella typhimurium; assay: Mutagenicity in Salmonella typhimurium TA98 assessed as increase in number of revertant colonies at 1.5 to 1000 ug/well in presence of rat liver S9 fractions incubated for 48 to 72 hrs; type: toxicity, organism-based; conditions: salmonella enterica subsp. enterica serovar typhimurium
Procedure, shortened: (§3)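 Reverse mutation at histidine locus in top agar (0.6% agar, 0.5% NaCl, histidine/biotin) with Aroclor 1254-induced rat liver S9 mix; DMSO vehicle, doses 1.5–1000 µg/well. Plated in triplicate wells (vehicle sextuplicate) on minimal glucose agar, 37 ± 2 °C for 48–72 h. Revertant colonies counted manually; fold-change over DMSO, p-values by two-tailed t-test.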

[26] = system: Salmonella typhimurium; assay: Mutagenicity in Salmonella typhimurium TA100 assessed as increase in number of revertant colonies at 1.5 to 1000 ug/well in presence of rat liver S9 fractions incubated for 48 to 72 hrs; type: toxicity, organism-based; conditions: salmonella enterica subsp. enterica serovar typhimurium; procedure, shortened: as §3
[27] = Stability in human liver microsomes assessed as compound remaining level at 1 uM incubated for 20 mins by LC-MS method
[28] = Stability in mouse liver microsomes assessed as compound remaining level at 1 uM incubated for 20 mins by LC-MS method

Chain of Keap1/Nrf2 (Q16236 whole entry, the tested form may be a part): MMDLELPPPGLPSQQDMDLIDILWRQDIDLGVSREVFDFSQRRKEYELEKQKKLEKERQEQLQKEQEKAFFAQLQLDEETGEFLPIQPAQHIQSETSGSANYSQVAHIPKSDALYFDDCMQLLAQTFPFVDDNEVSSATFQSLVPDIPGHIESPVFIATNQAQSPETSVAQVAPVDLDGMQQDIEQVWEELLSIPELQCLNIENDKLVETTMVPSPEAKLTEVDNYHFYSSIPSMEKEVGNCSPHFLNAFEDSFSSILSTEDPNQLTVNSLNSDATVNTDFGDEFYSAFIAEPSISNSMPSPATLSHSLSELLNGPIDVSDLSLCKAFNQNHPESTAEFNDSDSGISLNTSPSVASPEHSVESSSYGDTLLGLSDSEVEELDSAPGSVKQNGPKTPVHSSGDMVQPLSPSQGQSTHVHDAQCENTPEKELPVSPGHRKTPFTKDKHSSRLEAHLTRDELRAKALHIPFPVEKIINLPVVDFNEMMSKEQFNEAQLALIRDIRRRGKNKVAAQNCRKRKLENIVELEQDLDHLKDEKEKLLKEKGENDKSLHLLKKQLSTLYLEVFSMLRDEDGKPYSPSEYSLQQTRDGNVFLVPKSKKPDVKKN
Chain of Keap1/Nrf2 (Q14145 whole entry, the tested form may be a part): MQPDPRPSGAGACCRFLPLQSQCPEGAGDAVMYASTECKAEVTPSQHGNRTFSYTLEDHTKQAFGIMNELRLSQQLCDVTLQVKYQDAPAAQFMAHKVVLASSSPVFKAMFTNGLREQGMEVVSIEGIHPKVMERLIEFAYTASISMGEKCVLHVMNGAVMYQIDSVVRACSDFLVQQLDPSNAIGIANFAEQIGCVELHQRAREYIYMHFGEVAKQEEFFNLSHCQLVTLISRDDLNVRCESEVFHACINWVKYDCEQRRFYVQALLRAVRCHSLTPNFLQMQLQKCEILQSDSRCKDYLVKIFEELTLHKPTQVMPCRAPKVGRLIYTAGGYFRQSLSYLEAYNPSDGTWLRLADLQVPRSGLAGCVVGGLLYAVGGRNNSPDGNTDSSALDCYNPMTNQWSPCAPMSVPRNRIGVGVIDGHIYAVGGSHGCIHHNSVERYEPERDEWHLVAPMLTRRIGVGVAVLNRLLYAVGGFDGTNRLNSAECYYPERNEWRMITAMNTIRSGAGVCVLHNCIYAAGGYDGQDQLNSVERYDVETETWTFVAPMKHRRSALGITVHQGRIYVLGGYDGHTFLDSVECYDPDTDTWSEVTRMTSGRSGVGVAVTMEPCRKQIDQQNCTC
T1 sequence (Q14145 whole entry, looked up): as the sequence (Q14145 whole entry, the tested form may be a part) above
T1 sequence (Q16236 whole entry, looked up): as the sequence (Q16236 whole entry, the tested form may be a part) above
Chain of Kelch-like ECH-associated protein 1 (Q14145 whole entry, the tested form may be a part): as the sequence (Q14145 whole entry, the tested form may be a part) above

For COc1ccc(S(=O)(=O)N(CC(=O)O)c2cnc(N(CC(=O)O)S(=O)(=O)c3ccc(OC)cc3)c3ccccc23)cc1, the Activity [1] was “Non-Toxic”, the Activity [2] was “Non-Toxic” and the Activity [3] was “Non-Toxic”. For the same molecule, the Activity [4] was “Non-Toxic”, the Activity [5] was “Non-Toxic” and the Activity [6] was “Non-Toxic”. The Activity [7] was “Non-Toxic” and the logD [8] was -1.7.

For COc1ccc(S(=O)(=O)N(CC(=O)O)c2ccc(N(CC(=O)O)S(=O)(=O)c3ccc(OC)cc3)c3ncccc23)cc1, the IC50 [9] was 101 nM, the Kd [10] was 103 nM and the inhibition [11] was “Active”. For the same molecule, the inhibition [12] was “Active”, the inhibition [13] was “inactive” and the inhibition [14] was “Active”. The inhibition [15] was “Active”, the inhibition [16] was “Active” and the inhibition [17] was “inactive”. The inhibition [18] was “Active”, the inhibition [19] was “Active” and the inhibition [20] was “Active”. The Activity [2] was “Non-Toxic”, the Activity [3] was “Non-Toxic” and the inhibition [21] was “Active”. The inhibition [22] was “Active”.

For COc1ccc(S(=O)(=O)N(CC(=O)O)c2ccc(N(CC(=O)O)S(=O)(=O)c3ccc(OC)cc3)nc2)cc1, the IC50 [9] was > 25000 nM.

Work on COc1ccc(S(=O)(=O)N(CC(=O)O)c2ccc(N(CC(=O)O)S(=O)(=O)c3ccc(OC)cc3)cc2)cc1 yielded an IC50 [9] of 980 nM.

For COc1ccc(S(=O)(=O)N(CC=CCN(CC(=O)O)S(=O)(=O)c2ccc(OC)cc2)CC(=O)O)cc1 (mixture of isomers), the IC50 [9] was > 25000 nM.

With COc1ccc(S(=O)(=O)N(CC(N)=O)c2ccc(N(CC(N)=O)S(=O)(=O)c3ccc(OC)cc3)c3ccccc23)cc1 the solubility kinetic at 1 h [23] was 22 µM (≈ 13.5 µg/mL) and the remaining at 20 min, 200 µM [24] was 0%.

In the case of COc1ccc(S(=O)(=O)N(CC(=O)O)C(=O)c2ccccc2C(=O)N(CC(=O)O)S(=O)(=O)c2ccc(OC)cc2)cc1, the IC50 [9] is reported as > 25000 nM.

For COc1ccc(S(=O)(=O)N(CC(=O)O)c2ccc(N(CC(=O)O)S(=O)(=O)c3ccc(OC)cc3)c3ccccc23)cc1, the Activity [1] was “Non-Toxic”, the solubility kinetic at 1 h [23] was 440 µM (≈ 270 µg/mL) and the Activity [4] was “Non-Toxic”. The Activity [5] was “Non-Toxic”, the Activity [6] was “Non-Toxic” and the Activity [7] was “Non-Toxic”. The Activity [25] was “Dose-dependent effect”, the Activity [26] was “Dose-dependent effect” and the logD [8] was -1.9. For the same molecule, the Stability [27] was “Stable” and the Stability [28] was “Stable”.

In the case of COc1ccc(S(=O)(=O)Nc2ccc(NS(=O)(=O)c3ccc(OC)cc3)c3ncccc23)cc1, the IC50 [9] is reported as > 25000 nM.

COc1ccc(S(=O)(=O)Nc2ccc(NS(=O)(=O)c3ccc(OC)cc3)c3ccccc23)cc1 showed a solubility kinetic at 1 h [23] of 5.4 µM (≈ 2.69 µg/mL) and a remaining at 20 min, 200 µM [24] of 15%.

In the case of COc1ccc(S(=O)(=O)N(CC(=O)O)Cc2ccccc2CN(CC(=O)O)S(=O)(=O)c2ccc(OC)cc2)cc1, the IC50 [9] is reported as > 25000 nM.

Molecule COc1ccc(S(=O)(=O)N(CC(=O)O)c2ccc(N(CC(=O)O)S(=O)(=O)c3ccc(OC)cc3)c3[nH]ccc23)cc1 has an IC50 [9] of 1300 nM.

With COc1ccc(S(=O)(=O)Nc2nnc(NS(=O)(=O)c3ccc(OC)cc3)c3ccccc23)cc1 the IC50 [9] was > 25000 nM.

In the case of COc1ccc(S(=O)(=O)Nc2ccc(NS(=O)(=O)c3ccc(OC)cc3)c3[nH]ccc23)cc1, the IC50 [9] is reported as > 25000 nM.
